Data set [1] is described as follows: Metabolic stability in mouse liver microsomes assessed as parent compound remaining after 30 mins. It is filed as ADME, Microsome. The conditions noted are these: for remaining at 0.5 h: liver microsomes, read-out: Stabilty; for Stabilty: microsomes, 0.5 h. The procedure, abridged:
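Compound incubated with mouse liver microsomes for 30 minutes at 37 °C, with dextromethorphan as positive control. Read-out is the percentage of unmodified compound remaining at 30 min.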

Data set [2] can be described thus: Metabolic stability in mouse liver microsomes assessed as half life. Type of data set: ADME, Microsome. The following applies: for half-life: liver microsomes. The procedure, abridged:
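Half-life in mouse liver microsome assays was calculated from the amount of compound remaining over time, with dextromethorphan as positive control.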

The subject of another data set is HeLa C3. The data set is described as follows: Inhibition of HSP70 in human HeLa C3 cells assessed as degradation of tau at >10 uM incubated for 24 hrs by Western blot analysis. It is filed as cell-based. The following applies: dose microM >10, time 24.0 hrs. The essentials: (§1)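 Cells treated for 24 h at the indicated concentrations, then lysed; total tau, Hsp72 and Hsp90 levels analyzed by Western blot. HeLaC3 cells over-express 0N4R tau. SH-SY5Y cells express tau at physiological levels.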

A short description of data set [3]: Induction of heat shock response in human HeLa C3 cells assessed as effect on HSP72 expression at 3 to 30 uM incubated for 24 hrs by Western blot analysis. The following applies: hela c3, 24 h, dose 3-30 µM. Type of data set: cell-based. The essentials: as §1
Data set [4] in a line: Induction of heat shock response in human HeLa C3 cells assessed as effect on HSP90 expression at 3 to 30 uM incubated for 24 hrs by Western blot analysis. It is filed as cell-based. The conditions noted are these: hela c3, 24 h, dose 3-30 µM. The procedure, abridged:
as §1

Data set [5] has as its system SH-SY5Y. The data set is described as follows: Inhibition of HSP70 in human SH-SY5Y cells assessed as degradation of tau at 3 to 30 uM incubated for 24 hrs by Western blot analysis relative to control. The conditions noted are these: dose 3-30 µM. It is filed as cell-based. The essentials:
as §1

Data set [6] has as its system SH-SY5Y. The data set is described as follows: Induction of heat shock response in human SH-SY5Y cells assessed as effect on HSP72 expression at 3 to 30 uM incubated for 24 hrs by Western blot analysis. It is filed as cell-based. The conditions noted are these: dose 3-30 µM. The procedure, abridged:
as §1

Data set [7] has as its system SH-SY5Y. The data set is described as follows: Induction of heat shock response in human SH-SY5Y cells assessed as effect on HSP90 expression at 3 to 30 uM incubated for 24 hrs by Western blot analysis. The conditions noted are these: dose 3-30 µM. It is filed as cell-based. The procedure, abridged:
as §1

Here are results for 19 compounds from ChEMBL document CHEMBL4814053, “Inhibitors of heat shock protein 70 (Hsp70) with enhanced metabolic stability reduce tau levels” (Bioorg Med Chem Lett, 2021).

Activity calls are given as the source filed them. No cut-off for these calls is given here. Bounds are passed on as bounds.

Consider `CCn1c(=O)/c(=C2\Sc3cc(Cl)ccc3N2C)s/c1=C\c1ccncc1`, for which the remaining at 0.5 h in data set [1] amounted to 39%. Besides, the half-life in data set [2] stood at 22 min.
Regarding `CCn1c(=O)/c(=C2\Sc3cc(Cl)ccc3N2C)s/c1=C\c1ccccn1`, the remaining at 0.5 h in data set [1] was 13%.
With `CCn1c(=O)/c(=C2\Sc3cccc(Cl)c3N2C)s/c1=C\c1ccccn1`, the remaining at 0.5 h in data set [1] was determined as 38%. For the same compound, the half-life in data set [2] was 23 min.
On the same counts, the results for `CCn1c(=O)/c(=C2\Sc3ccc(Cl)cc3N2C)s/c1=C\c1ccccn1` are 37% and 17 min.
Consider `CCn1c(=O)/c(=C2\Sc3ccc(F)cc3N2C)s/c1=C\c1ccccn1`, for which, in data set [1], the remaining at 0.5 h was 19%.
As to `CCn1c(=O)/c(=C2\Sc3c(F)cccc3N2C)s/c1=C\c1ccccn1`, the remaining at 0.5 h in data set [1] turned out to be 12%.
As for `CCn1c(=O)/c(=C2\Sc3ccc(Cl)cc3N2C)s/c1=C\c1ccncc1`, the remaining at 0.5 h in data set [1] came out at 52%. For the same compound, the t1/2 in data set [2] (microsomes) came out at 36 min. In addition, in the data set on HeLa C3, the inhibition entry was “Active”. For the same compound, the Activity entry (in data set [3]; in data set [4]; with SH-SY5Y [6]; with SH-SY5Y [7]) was “Non-Toxic” throughout. For the same compound, the inhibition in the data set on SH-SY5Y [5] was found to be 80%.
In the case of `CCn1c(=O)/c(=C2\Sc3ccc(F)cc3N2C)s/c1=C\c1ccncc1`, the remaining at 0.5 h in data set [1] amounted to 23%.
For `CCn1c(=O)/c(=C2\Sc3ccccc3N2C)s/c1=C\c1ccccn1`, the Stabilty entry in data set [1] (BLD = below limit of detection) is listed as “Bld”. Moreover, the half-life in data set [2] is under 3 min.
For the compound `CCn1c(=O)/c(=C2\Sc3cccc(F)c3N2C)s/c1=C\c1ccccn1`, in data set [1], the remaining at 0.5 h came to 12%.
For the compound `CCn1c(=O)/c(=C2\Sc3c(F)cccc3N2C)s/c1=C\c1ccncc1`, the remaining at 0.5 h in data set [1] is 30%.
On to `CCn1c(=O)/c(=C2\Sc3cc(F)ccc3N2C)s/c1=C\c1ccncc1`, for which the remaining at 0.5 h in data set [1] amounted to 13%.
Consider `COc1ccc2c(c1)[C@]13CCCC[C@@H]1[C@H](C2)N(C)CC3` [DEXTROMETHORPHAN], for which the half-life in data set [2] turned out to be 25 min.
In the case of `CCn1c(=O)/c(=C2\Sc3cccc(F)c3N2C)s/c1=C\c1ccncc1`, the remaining at 0.5 h in data set [1] came out at 33%.
In the case of `CCn1c(=O)/c(=C2\Sc3c(Cl)cccc3N2C)s/c1=C\c1ccncc1`, the Stabilty result in data set [1] was “Nd(Insoluble)”.
In the case of `CCn1c(=O)/c(=C2\Sc3c(Cl)cccc3N2C)s/c1=C\c1ccccn1`, the remaining at 0.5 h in data set [1] was determined as 17%.
Still for that read-out and setting: as for `CCn1c(=O)/c(=C2\Sc3ccccc3N2C)s/c1=C\c1ccncc1`, the figure is 6%.
For `CCn1c(=O)/c(=C2\Sc3cccc(Cl)c3N2C)s/c1=C\c1ccncc1`, the Stabilty result in data set [1] is on record as “Nd(Insoluble)”.
For `CCn1c(=O)/c(=C2\Sc3cc(F)ccc3N2C)s/c1=C\c1ccccn1`, the remaining at 0.5 h in data set [1] is 5%.
